From ChEMBL document CHEMBL1148613, “Synthesis and biological evaluation of novel phenylcarbazoles as potential anticancer agents” (J Med Chem, 2006)

Key:
[1] = test system: CCRF-CEM; experiment: Cytotoxicity against human leukemic CEM cell line; type: functional, cell-based
Outline: (§1)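 Human leukemia cells (CEM, or topoisomerase I-deficient CEM/C2) grown at 37 °C, 5% CO2 in RPMI 1640 with 10% FBS, glucose, HEPES, pyruvate and antibiotics. 2 × 10^4 exponentially growing cells seeded with graded drug concentrations, 72 h at 37 °C. Tetrazolium dye (CellTiter 96 aqueous one-solution) added for a further 2 h, absorbance read at 492 nm; IC50 reported.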

[2] = target: Cyclin-dependent kinase 5/CDK5 activator 1 (Homo sapiens, UniProt Q00535); experiment: Inhibitory activity against CDK5/p25; type: protein-complex assay
Outline: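 Recombinant mammalian CDK5 and p25, expressed in E. coli as GST fusions, glutathione-agarose purified and mixed in equal amounts. Assayed in buffer C pH 7.2 with 1 mg/mL histone H1 and 15 µM [γ-33P]ATP, 10 min at 30 °C. P81 filter binding and scintillation counting; activity as percent of maximal activity without inhibitor.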

[3] = Inhibitory activity against CDK1/Cyclin B from starfish oocytes; design: species or system Marthasterias glacialis; details: oocyte
Outline: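 Starfish oocyte (M phase) CDK1/cyclin B, affinity-purified on p9CKShs1-sepharose. Buffer C (25 mM Mops pH 7.2, β-glycerophosphate, p-nitrophenyl phosphate, EGTA, 15 mM MgCl2, DTT, vanadate, phenyl phosphate), 1 mg/mL histone H1, 15 µM [γ-33P]ATP, 10 min at 30 °C. Read by P81 phosphocellulose binding, washing and scintillation counting; activity as percent of uninhibited control, DMSO controls.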

[4] = target: Glycogen synthase kinase-3 (Homo sapiens, UniProt P49840+P49841); experiment: Inhibitory activity against GSK3 from porcine brain; design: species or system Sus scrofa; details: target entry is the homologue from another species
Outline: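 GSK-3α/β purified from porcine brain on immobilized axin, diluted 1/100 in BSA/DTT. Buffer A (25 mM Tris-HCl pH 7.5, 10 mM MgCl2, EGTA, DTT, 50 µg/mL heparin), GS-1 peptide substrate (5 µL of 40 µM), 15 µM [γ-33P]ATP, 30 min at 30 °C. P81 phosphocellulose filters washed in dilute phosphoric acid and counted; activity relative to no-inhibitor control.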

[5] = test system: CEM/C2; experiment: Cytotoxicity against camptothecin-resistant human leukemic CEMC2 cell line; type: functional, cell-based; outline: as §1

Cyclin-dependent kinase 5/CDK5 activator 1, sequence (Q00535 whole entry, the tested form may be a part): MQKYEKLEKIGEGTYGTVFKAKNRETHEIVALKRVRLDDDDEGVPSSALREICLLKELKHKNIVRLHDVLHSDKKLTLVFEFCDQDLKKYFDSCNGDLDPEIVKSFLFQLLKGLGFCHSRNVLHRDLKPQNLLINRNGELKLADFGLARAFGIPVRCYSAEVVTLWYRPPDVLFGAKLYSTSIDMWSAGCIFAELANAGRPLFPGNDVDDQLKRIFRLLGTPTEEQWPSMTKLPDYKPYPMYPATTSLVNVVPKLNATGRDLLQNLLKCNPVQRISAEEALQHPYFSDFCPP
Cyclin-dependent kinase 5/CDK5 activator 1, sequence (Q15078 whole entry, further chain, the tested form may be a part): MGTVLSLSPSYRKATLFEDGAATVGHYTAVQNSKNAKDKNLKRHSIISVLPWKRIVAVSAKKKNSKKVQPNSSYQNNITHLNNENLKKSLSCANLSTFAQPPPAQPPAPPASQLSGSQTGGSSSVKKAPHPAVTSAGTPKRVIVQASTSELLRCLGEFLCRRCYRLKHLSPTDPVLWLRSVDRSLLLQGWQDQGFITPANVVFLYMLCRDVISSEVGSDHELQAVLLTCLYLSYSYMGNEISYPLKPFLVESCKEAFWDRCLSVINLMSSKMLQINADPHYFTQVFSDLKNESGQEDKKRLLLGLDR

Structure (SMILES)	IC50 [2] [µM]	IC50 [4] [µM]	IC50 [1] [µM]	IC50 [3] [µM]	IC50 [5] [µM]
CN1C(=O)c2c(c3c4cc(O)ccc4[nH]c3c3ccccc23)C1=O	> 10	–	1.64	> 10	4.17
CN(C)CCN1C(=O)c2c(c3c4cc(O)ccc4[nH]c3c3ccccc23)C1=O	> 10	–	0.0122	> 10	0.0187
O=C1c2c(c3c4ccccc4[nH]c3c3ccccc23)C(=O)N1CCc1c[nH]cn1	> 10	–	1.58	> 10	2.92
O=C1c2c(c3c4cc(O)ccc4[nH]c3c3ccccc23)C(=O)N1C(CO)CO	> 10	–	2.84	> 10	4.96
O=C1c2c(c3c4cc(O)ccc4[nH]c3c3ccccc23)C(=O)N1CCc1c[nH]cn1	> 10	–	0.715	> 10	1.9

Now from value to compound, other results behind:

IC50 [2] [µM]	IC50 [4] [µM]	Structure (SMILES)	IC50 [1] [µM]	IC50 [3] [µM]	IC50 [5] [µM]
8.5	20	O=C1NC(=O)c2c1c1ccccc1c1[nH]c3ccccc3c21	> 100	80	> 100
> 10	–	CN(C)CCN1C(=O)c2c(c3c4ccccc4[nH]c3c3ccccc23)C1=O	0.11	> 10	0.335
> 10	–	O=C1OC(=O)c2c1c1ccccc1c1[nH]c3ccccc3c21	> 25	> 10	> 50
> 10	–	O=C1OC(=O)c2c1c1ccccc1c1[nH]c3ccc(O)cc3c21	14.7	> 10	32.3
0.25	0.46	O=C1NC(=O)c2c1c1ccccc1c1[nH]c3ccc(O)cc3c21	> 25	0.58	> 25
> 10	–	CN1C(=O)c2c(c3c4ccccc4[nH]c3c3ccccc23)C1=O	> 100	> 10	> 100
> 10	–	O=C1c2c(c3c4ccccc4[nH]c3c3ccccc23)C(=O)N1C(CO)CO	3.71	> 10	4.95
